The values that follow come from ChEMBL document CHEMBL3232847, “Discovery of 6-phenylpyrimido[4,5-b][1,4]oxazines as potent and selective acyl CoA:diacylglycerol acyltransferase 1 (DGAT1) inhibitors with in vivo efficacy in rodents” (J Med Chem, 2014).

Data set [1] can be described thus: Oral Bioavailability in CD1 mouse at 0.3 mg/kg. It counts as ADME, organism-based. The note with it: in vivo.
Data set [2] in a line: AUC in CD1 mouse at 0.3 mg/kg, po. In kind it is ADME, organism-based. Also on record: dose 0.3 mg/kg, route oral. The note with it: plasma.
Data set [3] deals with T1, Sterol O-acyltransferase 1 (Homo sapiens, UniProt P35610).
T1 sequence (P35610 whole entry): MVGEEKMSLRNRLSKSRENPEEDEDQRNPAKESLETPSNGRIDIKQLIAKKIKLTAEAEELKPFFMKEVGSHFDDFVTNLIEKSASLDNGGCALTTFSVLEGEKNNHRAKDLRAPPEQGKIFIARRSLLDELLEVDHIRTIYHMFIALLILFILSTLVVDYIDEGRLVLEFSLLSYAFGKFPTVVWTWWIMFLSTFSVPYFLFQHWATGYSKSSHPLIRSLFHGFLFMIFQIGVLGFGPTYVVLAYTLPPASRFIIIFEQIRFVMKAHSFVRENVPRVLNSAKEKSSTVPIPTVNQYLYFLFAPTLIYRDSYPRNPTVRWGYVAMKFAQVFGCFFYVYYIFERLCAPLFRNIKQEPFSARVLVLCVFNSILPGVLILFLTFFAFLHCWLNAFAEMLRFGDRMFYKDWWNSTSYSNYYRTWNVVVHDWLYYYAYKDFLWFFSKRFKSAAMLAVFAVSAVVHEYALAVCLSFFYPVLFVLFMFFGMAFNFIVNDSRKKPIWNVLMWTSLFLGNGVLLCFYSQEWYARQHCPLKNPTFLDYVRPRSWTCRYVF
In words: Inhibition of human full-length flag-tagged ACAT1 expressed in baculovirus infected insect cells using [14C]palmitoyl CoA as substrate after 10 mins by scintillation counting.

Data set [4] addresses T2, Diacylglycerol O-acyltransferase 2 (Homo sapiens, UniProt Q96PD7).
T2 sequence (Q96PD7 whole entry): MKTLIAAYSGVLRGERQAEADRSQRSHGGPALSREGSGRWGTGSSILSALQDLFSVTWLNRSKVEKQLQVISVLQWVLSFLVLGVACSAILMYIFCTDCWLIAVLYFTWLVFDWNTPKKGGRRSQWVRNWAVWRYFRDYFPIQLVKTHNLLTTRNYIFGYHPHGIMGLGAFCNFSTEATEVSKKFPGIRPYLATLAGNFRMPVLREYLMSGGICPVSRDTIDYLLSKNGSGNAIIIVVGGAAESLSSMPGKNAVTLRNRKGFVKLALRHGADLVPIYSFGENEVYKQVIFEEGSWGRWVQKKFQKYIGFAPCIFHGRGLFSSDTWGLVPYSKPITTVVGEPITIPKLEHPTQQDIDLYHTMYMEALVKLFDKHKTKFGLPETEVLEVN
Description: Inhibition of human liver flag-tagged DGAT2 expressed in baculovirus infected insect cells after 2 hrs by SPA.

The nature of data set [5]: Volume of distribution at steady state in beagle dog at 0.2 mg/kg, iv. It counts as ADME, organism-based, Canis lupus familiaris. Also on record: dose 0.2 mg/kg, route intravenous. As to conditions: in vivo, read-out: Vdss.
The nature of data set [6]: Volume of distribution at steady state in cynomolgus monkey at 0.5 mg/kg, iv. In kind it is ADME, organism-based, Macaca fascicularis. Also on record: dose 0.5 mg/kg, route intravenous. As to conditions: in vivo, read-out: Vdss.
Data set [7] is described as follows: Half life in cynomolgus monkey at 0.5 mg/kg, iv. It counts as ADME, organism-based, Macaca fascicularis. More on the design: dose 0.5 mg/kg, route intravenous. The note with it: in vivo.
The nature of data set [8]: AUC in cynomolgus monkey at 5 mg/kg, po. In kind it is ADME, organism-based, Macaca fascicularis. Also on record: dose 5 mg/kg, route oral. The note with it: plasma.
A short description of data set [9]: Oral bioavailability in cynomolgus monkey at 5 mg/kg. In kind it is ADME, organism-based, Macaca fascicularis. As to conditions: in vivo.
Data set [10] deals with Rattus norvegicus. Description: Toxicity in Sprague-Dawley rat assessed as sebaceous gland atrophy at 30 to 100 mg/kg, po qd by 14-day multiple-dose toxicity study. It counts as organism-based. More on the design: dose 30-100 mg/kg, route oral. The note with it: in vivo. In short, it runs like this:
(§1)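 Sprague−Dawley rats were dosed po once daily for 14 days. Clinical and histopathological findings were assessed, and plasma AUC was recorded for each dose.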

Data set [11] in a line: AUC in Sprague-Dawley rat at 100 mg/kg, po qd. It counts as ADME, organism-based. More on the design: dose 100 mg/kg, route oral. As to conditions: plasma. In short, it runs like this:
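Sprague-Dawley rats dosed orally once daily for 14 days in a multiple-dose toxicity study at 10, 30 or 100 mg/kg. Plasma exposure was reported as AUC, and clinical and histopathological findings were recorded.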

For another data set, the system named is Cynomolgus monkey. In words: Toxicity in cynomolgus monkey assessed as elevation of ALT level at 10 to 30 mg/kg/day, po qd by 21-day multiple-dose toxicity study relative to control. In kind it is organism-based, Macaca fascicularis. More on the design: route oral. As to conditions: in vivo. In short, it runs like this: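 Cynomolgus monkeys were dosed po once daily at 10 and 30 mg/kg for 21 days. ALT and AST levels, QTc intervals, and clinical and histopathological findings were assessed, and plasma AUC was recorded for each dose.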

Data set [12] can be described thus: AUC in cynomolgus monkey at 10 mg/kg/day, po qd. In kind it is ADME, organism-based, Macaca fascicularis. More on the design: route oral. The note with it: plasma. In short, it runs like this: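 Cynomolgus monkeys dosed orally once daily at 10 or 30 mg/kg for 21 days in a multiple-dose toxicity study. Plasma AUC was reported, with ALT/AST levels, QTc intervals and clinical and histopathological findings monitored.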

The nature of data set [13]: Half life in Sprague-Dawley rat at 1 mg/kg, iv. It counts as ADME, organism-based. More on the design: dose 1 mg/kg, route intravenous. As to conditions: in vivo.
A short description of data set [14]: Oral bioavailability in beagle dog at 5 mg/kg. In kind it is ADME, organism-based, Canis lupus familiaris. The note with it: in vivo.
Data set [15] is described as follows: Clearance in rhesus monkey at 0.2 mg/kg, iv. In kind it is ADME, organism-based, Macaca mulatta. More on the design: dose 0.2 mg/kg, route intravenous. The note with it: in vivo.
The test system of another data set is Mus musculus. In words: Reduction in plasma triglyceride level in C57BL/6J mouse at 0.3 mg/kg, po treated 30 mins prior to olive oil administration measured 3 hrs post olive oil administration relative to vehicle-treated control. In kind it is functional. More on the design: scale not given: the % may be the effect or the level left. In outline:
(§2)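 Animals received vehicle or compound by oral gavage, then olive oil (5 mL/kg) by oral gavage 30 min later. Plasma triglycerides were measured before dosing and 3 h after the oil. The read-out was the change in TG from pre-dose, compared with vehicle-treated animals.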

Data set [16] has as its system Rattus norvegicus. Description: Reduction in plasma triglyceride level in Sprague-Dawley rat at 0.3 mg/kg, po treated 30 mins prior to olive oil administration measured 3 hrs post olive oil administration relative to vehicle-treated control. In kind it is functional. More on the design: scale not given: the % may be the effect or the level left. In outline: as §2

In data set [17] the test system is Rattus norvegicus. In words: Reduction in plasma triglyceride level in Sprague-Dawley rat at 1 mg/kg, po treated 30 mins prior to olive oil administration measured 3 hrs post olive oil administration relative to vehicle-treated control. In kind it is functional. More on the design: scale not given: the % may be the effect or the level left. In outline:
as §2

Data set [18] concerns Rattus norvegicus. In words: Toxicity in Sprague-Dawley rat assessed as change in histopathological parameters at 30 mg/kg, po by 14-day multiple-dose toxicity study. It counts as organism-based. More on the design: dose 30 mg/kg, route oral. The note with it: in vivo. In outline:
as §1

The nature of data set [19]: AUC in Sprague-Dawley rat at 100 mg/kg, po. More on the design: dose 100 mg/kg, route oral. The note with it: plasma. In kind it is ADME, organism-based.
Data set [20] deals with T3, Diacylglycerol O-acyltransferase 2 (Homo sapiens) (UniProt Q96PD7).
T3 sequence (whole entry): T2 sequence (Q96PD7 whole entry)
In words: Inhibition of human liver flag-tagged DGAT2 expressed in baculovirus infected insect cells up to 10 uM after 2 hrs by SPA.

Data set [21] is described as follows: Oral Bioavailability in CD1 mouse at 2 mg/kg. It counts as ADME, organism-based. As to conditions: in vivo.
Data set [22] is described as follows: Clearance in Sprague-Dawley rat at 1 mg/kg, iv. The note with it: in vivo. It counts as ADME, organism-based. More on the design: dose 1 mg/kg, route intravenous.

Activity calls are given as the source filed them. The calls are words filed in the database; no cut-off is given here. A value given as a limit tells only on which side of the number the result lay.

One may read the bioavailability as dose-corrected exposure relative to a reference, in per cent. By AUC is commonly meant the area under the concentration-time curve, a measure of exposure. One may read the IC50 as the concentration that gives 50% inhibition. For orientation: half-life means how long it takes for the measured level to halve. As for `CC1(C)Oc2nc(C(F)(F)F)nc(N)c2N=C1c1ccc2c(c1)CC[C@]21CC[C@@H](CC(=O)O)CC1`, the bioavailability in data set [1] is 77%; in data set [9], 99%. Moreover, the AUC in [2] came out at 0.341 µg·h/mL; in [8], 252 µg·h/mL; in data set [11], 677 µM·h; in data set [12], 607 µM·h. In addition, the IC50 in data set [3] and in data set [4] was greater than 10 µM each time. The Vd worked out at 0.21 L/kg in [5] and 0.44 L/kg in [6]. The molecule also had a half-life in [7] of 15.4 h. Moreover, the Activity entry in the data set on Rattus norvegicus [10] was “Toxic”; in the data set on Cynomolgus monkey it was “Non-toxic”.
Broadly, the clearance is the rate of elimination divided by the concentration. With `CC1(C)Oc2ncnc(N)c2N=C1c1ccc([C@H]2CC[C@H](CC(=O)O)CC2)cc1`, the half-life in [13] is 1.7 h. Further, the results for the bioavailability in data set [14] and in data set [21] were 64% and 40%, respectively. In addition, the clearance is 3.67 mL/min/kg in data set [15] and 9.17 mL/min/kg in [22]. In addition, the Activity in the data set with Mus musculus was 93%; with Rattus norvegicus [16], 88%; in the data set on Rattus norvegicus [17] it was 110%; in the data set on Rattus norvegicus [18], “Non-toxic”. Also, the AUC in data set [19] is 3750 µM·h. Besides, in data set [20], the inhibition entry is “inactive”.
